Measurements published in ChEMBL document CHEMBL1127424, “7-azetidinylquinolones as antibacterial agents. 2. Synthesis and biological activity of 7-(2,3-disubstituted-1-azetidinyl)-4-oxoquinoline- and -1,8-naphthyridine-3-carboxylic acids. Properties and structure-activity relationships of quinolones with an azetidine moiety” (J Med Chem, 1994).
Values after ≈ are worked out from the molar mass of the structure shown. Values belong to the compound of their own block, whether it stands above or below them.

Tests used:
Enterobacter cloacae = assay: In vitro minimum inhibitory concentration for Enterobacter cloacae ATCC 23355; assay type: functional
[1] = HPLC capacity factor (k'); assay type: ADME
Method in brief: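 Ion-pair reversed-phase HPLC on ODS-2 (10 μm) at 45 °C. Mobile phase: 10 mM sodium heptanesulfonate plus 50 mM KH2PO4 (pH 3.5)–methanol 45:55, 1 mL/min. Samples at 100 μg/mL in DMF, injected in duplicate, UV 280 nm. k' = (tR − t0)/t0.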

[2] = test system: Staphylococcus epidermidis; assay: In vitro minimum inhibitory concentration for Staphylococcus epidermidis ATCC 155-1; assay type: functional
Method in brief: (§1)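 Serial 2-fold agar dilution in Mueller Hinton medium, run alongside a reference quinolone. Inoculum adjusted to 10⁸ cfu/mL; compound range 0.007–16 μg/mL.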

Morganella morganii = assay: In vitro minimum inhibitory concentration for Morganella morganii ATCC 8019; assay type: functional; method in brief: as §1
Bacillus subtilis = assay: In vitro minimum inhibitory concentration for Bacillus subtilis ATCC 6633; assay type: functional; method in brief: as §1
Staphylococcus aureus = assay: In vitro minimum inhibitory concentration for Staphylococcus aureus ATCC 25178; assay type: functional; method in brief: as §1
Proteus vulgaris = assay: In vitro minimum inhibitory concentration for Proteus vulgaris ATCC 8427; assay type: functional; method in brief: as §1
Pseudomonas aeruginosa = assay: In vitro minimum inhibitory concentration for Pseudomonas aeruginosa ATCC 10145; assay type: functional; method in brief: as §1
Klebsiella pneumoniae = assay: In vitro minimum inhibitory concentration to inhibit Klebsiella pneumoniae ATCC 10031; assay type: functional; method in brief: as §1
Escherichia coli = assay: In vitro minimum inhibitory concentration for Escherichia coli ATCC 10799; assay type: functional; method in brief: as §1
Bacillus cereus = assay: In vitro minimum inhibitory concentration for Bacillus cereus ATCC 11778; assay type: functional; method in brief: as §1
Enterococcus faecalis = assay: In vitro minimum inhibitory concentration for Streptococcus faecalis ATCC 10541; assay type: functional; method in brief: as §1

MIC (Enterobacter cloacae): 0.06 µg/mL (≈ 0.177 µM) | Log k' [1]: -0.2166 | MIC [2]: 0.5 µg/mL (≈ 1.48 µM) | MIC (Morganella morganii): 0.06 µg/mL (≈ 0.177 µM) | MIC (Bacillus subtilis): 0.12 µg/mL (≈ 0.355 µM) | MIC (Staphylococcus aureus): 1 µg/mL (≈ 2.96 µM) | MIC (Proteus vulgaris): 0.5 µg/mL (≈ 1.48 µM) | MIC (Pseudomonas aeruginosa): 2 µg/mL (≈ 5.91 µM) | MIC (Klebsiella pneumoniae): 0.06 µg/mL (≈ 0.177 µM) | MIC (Escherichia coli): 0.12 µg/mL (≈ 0.355 µM) | MIC (Bacillus cereus): 0.5 µg/mL (≈ 1.48 µM) | MIC (Enterococcus faecalis): 4 µg/mL (≈ 11.8 µM)
SMILES: C[C@H]1[C@H](N)CN1c1nc2c(cc1F)c(=O)c(C(=O)O)cn2CCF

Log k' [1]: 0.9074
SMILES: O=C(O)c1cn(C2CC2)c2c(F)c(N3CCC3)c(F)cc2c1=O

MIC (Enterobacter cloacae): 0.5 µg/mL (≈ 1.44 µM) | Log k' [1]: 0.529 | MIC [2]: 0.5 µg/mL (≈ 1.44 µM) | MIC (Morganella morganii): 1 µg/mL (≈ 2.89 µM) | MIC (Bacillus subtilis): 0.06 µg/mL (≈ 0.173 µM) | MIC (Staphylococcus aureus): 1 µg/mL (≈ 2.89 µM) | MIC (Proteus vulgaris): 0.5 µg/mL (≈ 1.44 µM) | MIC (Pseudomonas aeruginosa): 8 µg/mL (≈ 23.1 µM) | MIC (Klebsiella pneumoniae): 0.5 µg/mL (≈ 1.44 µM) | MIC (Escherichia coli): 2 µg/mL (≈ 5.77 µM) | MIC (Bacillus cereus): 1 µg/mL (≈ 2.89 µM) | MIC (Enterococcus faecalis): 8 µg/mL (≈ 23.1 µM)
SMILES: CC[C@H]1[C@@H](O)CN1c1cc2c(cc1F)c(=O)c(C(=O)O)cn2C1CC1

MIC (Enterobacter cloacae): 0.25 µg/mL (≈ 0.752 µM) | Log k' [1]: 0.3299 | MIC [2]: 0.25 µg/mL (≈ 0.752 µM) | MIC (Morganella morganii): 0.5 µg/mL (≈ 1.5 µM) | MIC (Bacillus subtilis): 0.015 µg/mL (≈ 0.0451 µM) | MIC (Staphylococcus aureus): 0.25 µg/mL (≈ 0.752 µM) | MIC (Proteus vulgaris): 0.25 µg/mL (≈ 0.752 µM) | MIC (Pseudomonas aeruginosa): 4 µg/mL (≈ 12 µM) | MIC (Klebsiella pneumoniae): 0.25 µg/mL (≈ 0.752 µM) | MIC (Escherichia coli): 0.5 µg/mL (≈ 1.5 µM) | MIC (Bacillus cereus): 0.25 µg/mL (≈ 0.752 µM) | MIC (Enterococcus faecalis): 2 µg/mL (≈ 6.02 µM)
SMILES: C[C@H]1[C@@H](O)CN1c1cc2c(cc1F)c(=O)c(C(=O)O)cn2C1CC1

Log k' [1]: 0.2107
SMILES: CNC1(C)CN(c2nc3c(cc2F)c(=O)c(C(=O)O)cn3C(C)(C)C)C1

Log k' [1]: -0.1033
SMILES: CCn1cc(C(=O)O)c(=O)c2c(N)c(F)c(N3CC(N)C3)c(F)c21

Log k' [1]: -0.196
SMILES: NCC1CN(c2c(F)cc3c(=O)c(C(=O)O)cn(C4CC4)c3c2F)C1

Log k' [1]: -0.1706
SMILES: CC1(N)CN(c2nc3c(cc2F)c(=O)c(C(=O)O)cn3CCF)C1

Log k' [1]: 0.7188
SMILES: O=C(O)c1cn(C2CC2)c2cc(N3CCC3)c(F)cc2c1=O

Log k' [1]: 0.1106
SMILES: CC1(N)CN(c2c(F)cc3c(=O)c(C(=O)O)cn(-c4ccc(F)cc4)c3c2F)C1

Log k' [1]: 0.3448
SMILES: CC1(N)CN(c2c(F)cc3c(=O)c(C(=O)O)cn(-c4ccc(F)cc4F)c3c2Cl)C1

Log k' [1]: -0.0773
SMILES: CNC1CN(c2nc3c(cc2F)c(=O)c(C(=O)O)cn3C2CC2)C1

Log k' [1]: 0.0367
SMILES: CCn1cc(C(=O)O)c(=O)c2c(N)c(F)c(N3CC(C)(N)C3)c(F)c21

Log k' [1]: 0.5451
SMILES: CC1(O)CN(c2c(F)cc3c(=O)c(C(=O)O)cn(C4CC4)c3c2F)C1

Log k' [1]: 0.0294
SMILES: CC1(N)CN(c2cc3c(cc2F)c(=O)c(C(=O)O)cn3C(C)(C)C)C1

Log k' [1]: 0.0408
SMILES: CNC1(C)CN(c2nc3c(cc2F)c(=O)c(C(=O)O)cn3C2CC2)C1

Log k' [1]: 0.121
SMILES: CCn1cc(C(=O)O)c(=O)c2cc(F)c(N3CC(C)(N)C3)c(Cl)c21

Log k' [1]: 0.3487
SMILES: Nc1c(F)c(N2CC(O)C2)c(F)c2c1c(=O)c(C(=O)O)cn2C1CC1

Log k' [1]: 0.0374
SMILES: CC1(N)CN(c2cc3c(cc2F)c(=O)c(C(=O)O)cn3CCF)C1

Log k' [1]: -0.1871
SMILES: CC1(N)CN(c2c(F)cc3c(=O)c(C(=O)O)cn(CCF)c3c2F)C1

Log k' [1]: 0.25
SMILES: CNC1CN(c2c(F)cc3c(=O)c(C(=O)O)cn(-c4ccc(F)cc4F)c3c2Cl)C1

Log k' [1]: 0.464
SMILES: CN(C)C1CN(c2nc3c(cc2F)c(=O)c(C(=O)O)cn3C2CC2)C1

Log k' [1]: 0.6222
SMILES: CCC1(O)CN(c2cc3c(cc2F)c(=O)c(C(=O)O)cn3C2CC2)C1

Log k' [1]: 0.0128
SMILES: CC1(N)CN(c2nc3c(cc2F)c(=O)c(C(=O)O)cn3C(C)(C)C)C1

Log k' [1]: -0.1805
SMILES: CCn1cc(C(=O)O)c(=O)c2cc(F)c(N3CC(C)(N)C3)cc21

Log k' [1]: 0.3264
SMILES: O=C(O)c1cn(C2CC2)c2c(F)c(N3CC(O)C3)c(F)cc2c1=O

Log k' [1]: -0.0356
SMILES: CCNCC1(C)CN(c2cc3c(cc2F)c(=O)c(C(=O)O)cn3C2CC2)C1

Log k' [1]: 0.1906
SMILES: O=C(O)c1cn(C2CC2)c2cc(N3CC(O)C3)c(F)cc2c1=O

Log k' [1]: 0.0063
SMILES: NC1CN(c2nc3c(cc2F)c(=O)c(C(=O)O)cn3-c2ccc(F)cc2F)C1

MIC (Enterobacter cloacae): 0.06 µg/mL (≈ 0.17 µM) | Log k' [1]: 0.16 | MIC [2]: 0.12 µg/mL (≈ 0.339 µM) | MIC (Morganella morganii): 0.03 µg/mL (≈ 0.0848 µM) | MIC (Bacillus subtilis): 0.03 µg/mL (≈ 0.0848 µM) | MIC (Staphylococcus aureus): 0.12 µg/mL (≈ 0.339 µM) | MIC (Proteus vulgaris): 0.25 µg/mL (≈ 0.707 µM) | MIC (Klebsiella pneumoniae): 0.03 µg/mL (≈ 0.0848 µM) | MIC (Escherichia coli): 0.06 µg/mL (≈ 0.17 µM) | MIC (Bacillus cereus): 0.12 µg/mL (≈ 0.339 µM) | MIC (Enterococcus faecalis): 0.5 µg/mL (≈ 1.41 µM)
SMILES: CCn1cc(C(=O)O)c(=O)c2cc(F)c(N3C[C@@H](N)[C@@H]3C)c(Cl)c21
